Experimental data gathered from unrelated publications.
Each line is one published result; the experiments were not run side by side.
Target: Serine/threonine-protein kinase RIO1 (RIOK1, Homo sapiens, UniProt Q9BRS2)
Sequence (Q9BRS2 1-568, as in one of the studies): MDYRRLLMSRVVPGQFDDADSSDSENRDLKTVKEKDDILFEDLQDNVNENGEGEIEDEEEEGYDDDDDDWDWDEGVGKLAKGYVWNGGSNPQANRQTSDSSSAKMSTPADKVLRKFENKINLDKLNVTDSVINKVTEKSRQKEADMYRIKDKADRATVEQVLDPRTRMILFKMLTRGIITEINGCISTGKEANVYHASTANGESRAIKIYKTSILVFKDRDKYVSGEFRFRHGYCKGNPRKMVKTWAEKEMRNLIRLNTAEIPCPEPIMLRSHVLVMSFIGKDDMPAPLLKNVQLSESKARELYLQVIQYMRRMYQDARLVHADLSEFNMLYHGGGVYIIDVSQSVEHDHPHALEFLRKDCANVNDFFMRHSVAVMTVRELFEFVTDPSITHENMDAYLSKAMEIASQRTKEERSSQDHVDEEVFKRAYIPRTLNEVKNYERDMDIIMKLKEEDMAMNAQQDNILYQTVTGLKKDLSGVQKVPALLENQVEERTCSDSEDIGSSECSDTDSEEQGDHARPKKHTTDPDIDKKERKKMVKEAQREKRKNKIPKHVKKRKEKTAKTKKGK

Structure (SMILES) | observed | method | tested at | remaining binding
O=C(c1ccc(Nc2nccc(-c3cc4ccccc4s3)n2)cc1)N1CCC(N2CCCC2)CC1 | binding | competition with immobilised ligand | 1 µM | 0.1%
Cn1nc(C(=O)NCc2ccc(C(=O)O)cc2)cc1-c1ccc2[nH]ccc2c1 | cell-free assay | competition with immobilised ligand | 0.1 µM | 76%
Cc1cnn2ncc(-c3ccnc(N(C)C)n3)c2c1 | binding |  | 1 µM | 98%
O=C(c1ccc(Nc2ncc(Cl)c(-c3cc4ccccc4s3)n2)cc1)N1CCC(N2CCCC2)CC1 | binding | competition with immobilised ligand | 1 µM | 0%
C[C@@H](c1ccc(-n2cnc3c(N)ncnc32)cc1)N1CCc2nn(C)c(Cc3ccccc3)c2C1=O | binding | competition with immobilised ligand | 0.1 µM | 69%
C[C@@H]1CN(c2cc(-c3n[nH]c4ccc(OC5(C)CC5)cc34)ncn2)C[C@H](C)O1 | cell-free assay | competition with immobilised ligand | 0.1 µM | 100%
COc1ccnn2ncc(-c3ccnc(N(C)C)n3)c12 | binding |  | 1 µM | 100%
O=C(NCCCN1CCOCC1)c1ccc(Nc2nccc(-c3cc4ccccc4s3)n2)cc1 | binding | competition with immobilised ligand | 1 µM | 0.1%
CN(C)c1nccc(-c2cnc3ncccn23)n1 | binding |  | 1 µM | 100%
CNCc1ccccc1-c1csc([C@H](C)Nc2nc(C)nc3cc(OC)c(OC)cc23)c1 | cell-free assay | competition with immobilised ligand | 1 µM | 96%
CCN1CCN(Cc2ccc(C(=O)Nc3ccc(C)c(Oc4ccc5c(c4)CC(=O)N5)c3)cc2C(F)(F)F)CC1 | binding | competition with immobilised ligand | 1 µM | 90%
C[C@H]1CCN(c2nccc(-c3cnn4ncccc34)n2)C1 | binding |  | 1 µM | 62%
CNC(=O)[C@@H]1CC[C@@H](n2c(-c3ccc4cnccc4c3)nc3ccc(C(=O)NCc4cccc(C(N)=O)c4)cc32)C1 | binding | competition with immobilised ligand | 1 µM | 100%
CN(c1nccc(-c2cnn3ncccc23)n1)C1CC1 | binding |  | 1 µM | 100%
COc1ccc2c(c1)O[C@@H](c1ccc(OC)c(OC)c1)C[C@H]2NC(=O)C1(c2ccc3c(c2)OC(F)(F)O3)CC1 | cell-free assay | competition with immobilised ligand | 1 µM | 100%
COc1cnc(Nc2cccc(S(N)(=O)=O)c2)nc1N1CCN(c2ccccc2)C(=O)C1 | binding | competition with immobilised ligand | 1 µM | 49%
O=C(NCc1ncc(C(F)(F)F)cc1Cl)c1ccc2c(c1)C1(CCS(=O)(=O)CC1)[C@@H](C1CC1)N2S(=O)(=O)c1ccc(F)cc1 | cell-free assay | competition with immobilised ligand | 1 µM | 78%
O=C(Nc1c[nH]nc1C(=O)NC1CCNCC1)c1cc(F)cc(F)c1 | binding | competition with immobilised ligand | 1 µM | 68%
CCCOc1ccc([C@@H]2[C@@H](C(=O)O)[C@H](c3ccc4c(c3)OCO4)CN2CC(=O)Nc2c(CC)cccc2CC)cc1 | cell-free assay | competition with immobilised ligand | 1 µM | 100%
c1cncc(-c2cccc(Nc3nccc(NC4CCCCC4)n3)c2)c1 | binding | competition with immobilised ligand | 10 µM | 26%
Cc1nc(Cc2cccc(C(F)(F)F)c2)sc1-c1ccc(C(N)=O)nc1 | cell-free assay | competition with immobilised ligand | 1 µM | 94%
CC1CCCN1c1nccc(-c2cnn3ncccc23)n1 (stereo not shown) | binding |  | 1 µM | 100%
